Results pooled from the literature.
Compare with care: the assays were run in different laboratories.

Structure (SMILES)	test	system	conditions	concentration
CSc1cc(Oc2ccnc3[nH]c(=O)cnc23)ccc1NC(=O)Nc1cc(C(C)(C)C)nn1-c1ccccc1	–	BALB/c mouse, plasma	oral, 10 mg/kg/day, 14 h	~1000 nM
O=S(=O)(c1ccc(-c2ccc3nccc(Nc4ccncn4)c3c2)cc1)N1CCOCC1	–	female BALB/c mouse, plasma	intraperitoneal, 10 mg/kg, 15 min	4460 ng/mL
O=C(O)C1CCN(c2ncc(-c3ccc4c(c3)OCCCO4)s2)CC1	–	male Swiss mouse, plasma	oral, 30 mg/kg, 2 h, single dose	5990 ng/mL
CC(C)Cc1nn(C)c(=O)c2c(SCCCO)n(Cc3cccc4ccccc34)cc12	–	mouse, plasma	intraperitoneal, 20 mg/kg, 7 days, single dose	0 nM
O=S(=O)(c1cccc(C(F)(F)F)n1)N1CCc2ccc(OCc3c(F)cccc3Cl)cc21	–	mouse, plasma	intraperitoneal, 10 mg/kg, 4 h	120 nM
Cc1ccc(-c2cccc3cnc(Nc4ccc(C(=O)N5CCOCC5)cc4)nc23)cn1	–	mouse, brain	intraperitoneal, 10 mg/kg, 2 h	0 nM
O=c1nc(N2CCN(CC3CCCCC3)CC2)sc2c([N+](=O)[O-])cc(C(F)(F)F)cc12	–	CD-1 mouse, lung	intravenous, 10 mg/kg, 15 min	2830 ng/mL
Cc1ccc([N+](=O)[O-])cc1S(=O)(=O)n1c(C)nc2ccccc21	–	mouse, liver	intraperitoneal, 30 mg/kg, 24 h	3100 nM
O=c1cc(-c2ccccc2)oc2c(O)c(O)ccc12	–	male CD-1 mouse, brain	oral, 50 mg/kg, 30 min	18 ng/g
C[C@]12C[C@@]34C=CC(=O)[C@@](C)(CCC(=O)Nc5c(O)ccc(C(=O)O)c5O)[C@@H]3[C@H](C[C@@H]1C4)O2	–	male C57BL/6 mouse, plasma	intravenous, 3 mg/kg, 5 min, single dose	20000 nM
CC(C)Oc1cccc(-c2cnc(N3CCC(C(N)=O)CC3)s2)c1	–	male Swiss mouse, plasma	oral, 30 mg/kg, 30 min, single dose	416 ng/mL
CN(C)c1ncnc2[nH]cc(-c3cccc(Cl)c3)c12	mass spectrometry	female C57BL/6 mouse, plasma	intraperitoneal, 20 mg/kg, 30 min, single dose	8700 nM
O=S(=O)(c1cccc(C(F)(F)F)c1)N1c2cc(OCc3c(Cl)cncc3Cl)ccc2CC1C(F)(F)F (stereo not drawn)	–	mouse, plasma	intraperitoneal, 10 mg/kg, 4 h	160 nM
CC(C)CN(C[C@@H](O)[C@H](Cc1ccccc1)NC(=O)O[C@H]1CO[C@H]2OCC[C@H]21)S(=O)(=O)c1ccc(N)cc1	–	BALB/c mouse, brain	intravenous, 2.5 mg/kg, 3 h	1.19 ng/g
O=S(=O)(c1cccc(C(F)(F)F)c1)N1CCc2ccc(OCc3c(F)cncc3Cl)cc21	–	mouse, plasma	intraperitoneal, 10 mg/kg, 4 h	210 nM
c1ccc(-c2nc(N3CCC(c4ccccn4)C3)c3ccccc3n2)nc1 (stereo not drawn)	–	female BALB/c mouse, plasma	oral, 50 mg/kg, 24 h	63.5 ng/mL
COc1ccc2[nH]c3c(C)c4ccnc(C(=O)N[C@H](C)CN(C)C)c4cc3c2c1	–	male C57BL/6 mouse, plasma	intraperitoneal, 10 mg/kg, 2 h, single dose	40 nM
COc1cc(F)c([C@@H]2CNC(=O)[C@H]2NC(=O)Nc2ccccc2)c(F)c1	–	C57BL/6 mouse, plasma	oral, 3 mg/kg, 1 h	107 nM
CC(C)(Nc1nc(-c2ccccn2)nc2ccccc12)c1ccccn1	–	female BALB/c mouse, plasma	oral, 50 mg/kg, 1 h	4740 ng/mL
O=S(=O)(c1cccc(C(F)(F)F)c1)N1CCc2ccc(OCc3c(Cl)cncc3Cl)cc21	–	mouse, plasma	intraperitoneal, 10 mg/kg, 2 h	890 nM
Cc1c2ccnc(C(=O)N[C@H](C)CN(C)C)c2cc2c3cc(O)ccc3n(C)c12	–	male C57BL/6 mouse, brain	intraperitoneal, 10 mg/kg, 2 h, single dose	80 nM
